Assay [1] is described as follows: reducers of endogenous Her2 protein level, primary screen, SKBR3 breast tumor cells, AlphaScreen, ATP viability (AID 461).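 On Her2 level: lower value means less Her2 protein in the cells.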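 On viability: percent of carrier control wells set as 100% viability.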 The note with it: 18-24 h, measured here: SKBR3 viability, ATP luminescence, at 10 µM. On the technique in general: Alpha assays give light when donor and acceptor beads are brought close together.
Assay [2] addresses Receptor tyrosine-protein kinase erbB-2 (Homo sapiens) (UniProt P04626). Described as above. The note with it: 18-24 h, at 10 µM, stronger effect = lower value.
The nature of assay [3]: SK-BR-3 cell growth inhibitors, pilot screen, 24 h, human (AID 572;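 active means viability at or below 10% of carrier control in both of two separate runs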;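 further: compound exposure lasted between 18 and 24 h rather than exactly 24 h; 100% = carrier-treated control wells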). Particulars: SK-BR-3 viability, CellTiter-Glo luminescence, at 10 µM, stronger effect = lower value. (In ATP-based viability assays light output follows the ATP content of the culture.)
Assay [4] in a line: HUVEC growth inhibition – cell-based, human, primary screen (AID 575;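 active means viability at or below 30% in both replicate assays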;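 further: 100% = median of untreated cell wells with 0.1% DMSO on each plate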). The note with it: HUVEC proliferation, CellTiter-Glo luminescence, 72 h; at 10 µM; stronger effect = lower value. Summed up: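 Test system: HUVEC primary cells. Quantity: 1250 endothelial cells in each well. Dosing: single-point 10 µM, DMSO 0.1% final. Incubation: 72 h treatment at 37 °C. Measured by: CTG luminescence. Control set: DMSO cell controls and MePR drug controls. Plate: collagen-coated 384-well format.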

The nature of assay [5]: growth inhibitors of H69AR lung tumor, primary screen, human, duplicate replicates (AID 580;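 active means viability at or under a set limit in both replicates, limit being median viability minus 3 SD, cut at about 48% in these data, passing the limit was not always enough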;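 further: 100% = mean luminescence of untreated wells and 0% = no signal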). The note with it: H69AR lung tumor cells viability, ATP luminescence, 72 h; at 10 µM; stronger effect = lower value.
The nature of assay [6]: reversal of MRP1-mediated doxorubicin resistance, pilot screen, H69AR cells, doxorubicin co-treatment (AID 601;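 active means viability loss from added drug above about 55%, and viability with drug at most 40%, in both replicates, limit read from the data, passing the limit was not always enough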). Particulars: CellTiter-Glo, 72 h, at 10 µM; for differential viability (reversal): stronger effect = higher value.
Assay [7] is described as follows: 384-well plate pilot, post-Golgi transport modulator project, inhibition of yeast transport mutant growth (AID 636; in the data active means inhibition above about 31%). The note with it: absorbance 615 nm, about 18 h, stronger effect = higher value.
The nature of assay [8]: growth suppression of yeast trafficking mutant, preliminary HTS, modulators of trafficking downstream of Golgi apparatus project, 1536-format plate, OD 615 nm (AID 637; in the data active means inhibition above about 30%). Particulars: yeast transport mutant growth, absorbance 615 nm, 18 h; stronger effect = higher value.
The mark [9] stands for this setting: H69AR cells + 2 uM doxorubicin, measured here: viability with 2 uM doxorubicin, stronger effect = lower value.
Setting [10] is: H69AR cells, compound alone cytotoxicity.

The source made the active and inactive calls.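 How the source made its calls, unless noted: active means Her2 level under about 52% in both replicate screens, with viability over 70% of control (limit read from the data); inconclusive means Her2 under the limit in one screen only, or viability under 70%; inactive means Her2 level above the set limit.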 Square brackets hold non-standard residues; d marks the D form. Peptide text beside a SMILES is read from it. * marks the point of attachment. ξ: configuration not given here. Piv = CC(C)(C)C(=O)*; ξNva = CCCC(N)C(=O)O

Sequence of Receptor tyrosine-protein kinase erbB-2 (Homo sapiens) (P04626 whole entry, looked up): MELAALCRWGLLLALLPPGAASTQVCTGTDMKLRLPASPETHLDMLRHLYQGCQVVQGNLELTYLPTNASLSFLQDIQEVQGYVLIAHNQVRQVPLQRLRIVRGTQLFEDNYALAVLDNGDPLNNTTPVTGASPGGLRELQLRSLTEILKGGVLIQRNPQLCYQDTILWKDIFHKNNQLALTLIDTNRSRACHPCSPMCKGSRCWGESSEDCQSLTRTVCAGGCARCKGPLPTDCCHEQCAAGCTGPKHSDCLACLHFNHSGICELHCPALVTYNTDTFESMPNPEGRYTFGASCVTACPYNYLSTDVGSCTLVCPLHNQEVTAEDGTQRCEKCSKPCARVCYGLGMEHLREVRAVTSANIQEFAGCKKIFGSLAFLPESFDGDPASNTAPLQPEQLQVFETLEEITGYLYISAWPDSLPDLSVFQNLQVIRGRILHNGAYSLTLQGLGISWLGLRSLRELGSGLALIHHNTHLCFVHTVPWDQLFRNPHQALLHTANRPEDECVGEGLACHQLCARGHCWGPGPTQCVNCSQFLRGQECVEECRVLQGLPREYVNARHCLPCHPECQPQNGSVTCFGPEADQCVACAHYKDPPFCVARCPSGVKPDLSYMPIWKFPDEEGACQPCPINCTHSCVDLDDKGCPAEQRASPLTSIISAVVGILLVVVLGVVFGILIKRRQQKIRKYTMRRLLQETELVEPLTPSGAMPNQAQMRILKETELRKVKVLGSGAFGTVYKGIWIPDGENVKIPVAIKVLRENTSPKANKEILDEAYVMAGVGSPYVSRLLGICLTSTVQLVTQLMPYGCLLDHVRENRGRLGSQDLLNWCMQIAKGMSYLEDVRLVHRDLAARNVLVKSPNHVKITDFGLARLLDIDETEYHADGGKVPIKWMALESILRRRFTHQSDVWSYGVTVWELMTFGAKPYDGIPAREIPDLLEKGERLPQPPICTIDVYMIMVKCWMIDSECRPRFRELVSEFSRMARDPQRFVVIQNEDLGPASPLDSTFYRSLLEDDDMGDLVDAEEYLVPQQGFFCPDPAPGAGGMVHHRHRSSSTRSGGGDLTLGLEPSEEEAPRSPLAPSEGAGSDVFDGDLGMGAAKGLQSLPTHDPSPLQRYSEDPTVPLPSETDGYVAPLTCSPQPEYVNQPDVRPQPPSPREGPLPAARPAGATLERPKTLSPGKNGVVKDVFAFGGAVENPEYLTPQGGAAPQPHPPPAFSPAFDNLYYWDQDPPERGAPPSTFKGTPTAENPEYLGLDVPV

With `CN1C(=O)CC(N2CCC(C(N)=O)(N3CCCCC3)CC2)C1=O` (stereo not given), the viability in assay [1] was 104%; in assay [3] it was 104% (inactive); in assay [4], 104% (inactive); in assay [5], 98.9% (inactive); in assay [6] (setting [9]), 91.6%; in assay [6] (setting [10]), 98.9%. The Her2 level in assay [2] was 86% (inactive). Besides, the differential viability (reversal) in assay [6] (H69AR cells + 2 uM doxorubicin) is 7.3% (inactive). Besides, the figures for the inhibition in assay [7] and in assay [8] were -6.8% (inactive) and 5.25% (inactive), respectively.

Consider `COc1ccc(S(=O)(=O)N2CCCC2C(=O)Nc2ccc(C)cc2)cc1` (stereo not given), for which the viability was 88% in assay [1]; 88% (inactive) in assay [3]; 92.2% (inactive) in assay [4]; 89.2% (inactive) in assay [5]; 98% in assay [6] (setting [9]); 89.2% in assay [6] (setting [10]). Besides, the Her2 level in assay [2] is 105% (inactive). Further, in assay [6] (H69AR cells + 2 uM doxorubicin), the differential viability (reversal) was -8.78% (inactive). Moreover, the inhibition was -4.86% (inactive) in assay [7] and -4.1% (inactive) in assay [8].

`c1cn2cc(CSC3CCCCC3)nc2s1`: the viability in assay [1] was 84%; in assay [3], 84% (inactive); in assay [4] it was 86.5% (inactive); in assay [5] it was 97.2% (inactive); in assay [6] (setting [9]) it was 86.4%; in assay [6] (setting [10]), 97.2%. In addition, the Her2 level in assay [2] is 80% (inactive). For the same compound, the differential viability (reversal) in assay [6] (H69AR cells + 2 uM doxorubicin) was 10.9% (inactive). The figures for the inhibition in assay [7] and in assay [8] were -7.16% (inactive) and 6.35% (inactive), respectively.

Consider `CS(=O)(=O)NCc1ccc(C(=O)NCc2ccccc2)cc1`, for which the viability was 101% in assay [1]; 101% (inactive) in assay [3]; 83.5% (inactive) in assay [4]; 113% (inactive) in assay [5]; 94.4% in assay [6] (setting [9]); 113% in assay [6] (setting [10]). Moreover, in assay [2], the Her2 level was 97% (inactive). Besides, the differential viability (reversal) in assay [6] (H69AR cells + 2 uM doxorubicin) was 18.6% (inactive). Also, the inhibition is -4.47% (inactive) in assay [7] and 4% (inactive) in assay [8].

Turning to `COc1ccc2nc(C)cc(N3CCOCC3)c2c1`, the viability in assay [1] was 128%; in assay [3], 128% (inactive); in assay [4] it was 101% (inactive); in assay [5], 93.1% (inactive); in assay [6] (setting [9]) it was 96.9%; in assay [6] (setting [10]), 93.1%. Moreover, in assay [2], the Her2 level is 101% (inactive). In addition, in assay [6] (H69AR cells + 2 uM doxorubicin), the differential viability (reversal) was -3.77% (inactive). Further, the inhibition was -3.68% (inactive) in assay [7] and 9.67% (inactive) in assay [8].

As to `CCCC(NC(=O)CNC(=O)C(C)(C)C)C(=O)O` (stereo not drawn) (Piv-Gly-[ξNva]-OH), the viability was 91% in assay [1]; 91% (inactive) in assay [3]; 96.1% (inactive) in assay [4]; 97.5% (inactive) in assay [5]; 96% in assay [6] (setting [9]); 97.5% in assay [6] (setting [10]). Besides, in assay [2], the Her2 level is 91.5% (inactive). Moreover, the differential viability (reversal) in assay [6] (H69AR cells + 2 uM doxorubicin) was 1.52% (inactive). Also, the inhibition in assay [7] was -2% (inactive); in assay [8] it was -3.71% (inactive).

For the compound `CC(C)CCNc1cc(=O)n(C)c(=O)n1C`, the viability in assay [1] is 83.5%; in assay [3], 83.5% (inactive); in assay [4], 91% (inactive); in assay [5], 88.2% (inactive); in assay [6] (setting [9]), 88.6%; in assay [6] (setting [10]), 88.2%. In addition, the Her2 level in assay [2] is 120% (inactive). Further, the differential viability (reversal) in assay [6] (H69AR cells + 2 uM doxorubicin) is -0.405% (inactive). Further, the inhibition in assay [7] was -1.3% (inactive); in assay [8], 20.3% (inactive).

For `COC(=O)Nc1ccccc1C(=O)N1CCCCC1`, the viability in assay [1] is 100%; in assay [3], 100% (inactive); in assay [4] it was 95.8% (inactive); in assay [5] it was 99% (inactive); in assay [6] (setting [9]) it was 92.9%; in assay [6] (setting [10]), 99%. Moreover, in assay [2], the Her2 level was 93% (inactive). Moreover, the differential viability (reversal) in assay [6] (H69AR cells + 2 uM doxorubicin) is 6.15% (inactive). For the same compound, the inhibition was -5.33% (inactive) in assay [7] and -0.49% (inactive) in assay [8].

Take `CC1CCN(S(=O)(=O)c2ccc(S(=O)(=O)NCC(=O)C(C)(C)C)cc2)CC1`: the viability in assay [1] is 108%; in assay [3] it was 108% (inactive); in assay [4], 92.7% (inactive); in assay [5], 91.8% (inactive); in assay [6] (setting [9]), 85.3%; in assay [6] (setting [10]), 91.8%. Besides, the Her2 level in assay [2] was 97% (inactive). Further, in assay [6] (H69AR cells + 2 uM doxorubicin), the differential viability (reversal) was 6.57% (inactive). Further, the inhibition in assay [7] is -6.97% (inactive); in assay [8], -8.23% (inactive).

As for `CCOc1cc(C2c3c(n[nH]c3C)C(=O)N2c2ccc(Br)cc2)ccc1O` (stereo not given), the viability in assay [1] is 102%; in assay [3] it was 102% (inactive); in assay [4], 53.1% (inactive); in assay [5] it was 72.9% (inactive); in assay [6] (setting [9]), 62.9%; in assay [6] (setting [10]), 72.9%. In addition, in assay [2], the Her2 level is 71.5% (inactive). Moreover, the differential viability (reversal) in assay [6] (H69AR cells + 2 uM doxorubicin) was 9.98% (inactive). Further, the inhibition in assay [7] was -4.27% (inactive); in assay [8], 3.44% (inactive).

Take `Cn1c2ccccc2c2c(C(=O)NCCCN3CCCC3=O)cn(C3CCCCC3)c(=O)c21`: the viability in assay [1] is 86%; in assay [3], 86% (inactive); in assay [4], 95.9% (inactive); in assay [5], 83.7% (inactive); in assay [6] (setting [9]), 80.7%; in assay [6] (setting [10]), 83.7%. Moreover, the Her2 level in assay [2] is 88.5% (inactive). The differential viability (reversal) in assay [6] (H69AR cells + 2 uM doxorubicin) was 3.06% (inactive). Also, the inhibition in assay [7] was -4.53% (inactive); in assay [8], -0.49% (inactive).

Regarding `Cc1cc(C)c(C#N)c(SCc2[nH]nc3c2C(c2ccccc2)C(C#N)=C(N)O3)n1` (stereo not given), the viability in assay [1] is 93%; in assay [3], 93% (inactive); in assay [4] it was 85.3% (inactive); in assay [5], 99.7% (inactive); in assay [6] (setting [9]), 95.1%; in assay [6] (setting [10]) it was 99.7%. The Her2 level in assay [2] was 80.5% (inactive). Moreover, in assay [6] (H69AR cells + 2 uM doxorubicin), the differential viability (reversal) is 4.6% (inactive). For the same compound, the inhibition in assay [7] was -5.33% (inactive); in assay [8], -4.03% (inactive).

Consider `O=C(NCCCn1ccnc1)c1csc2ccccc12`, for which the viability was 84.5% in assay [1]; 84.5% (inactive) in assay [3]; 95.4% (inactive) in assay [4]; 97.5% (inactive) in assay [5]; 85.6% in assay [6] (setting [9]); 97.5% in assay [6] (setting [10]). In assay [2], the Her2 level is 89.5% (inactive). The differential viability (reversal) in assay [6] (H69AR cells + 2 uM doxorubicin) is 11.9% (inactive). Besides, the inhibition in assay [7] was -3.03% (inactive); in assay [8] it was 3.67% (inactive).

Regarding `CC(=O)N1CCN(c2ccc(N=Cc3c(O)n(Cc4ccccc4)c(=O)[nH]c3=O)cc2)CC1`, the viability in assay [1] is 89%; in assay [3], 89% (inactive); in assay [4], 83.5% (inactive); in assay [5], 94.6% (inactive); in assay [6] (setting [9]), 98.2%; in assay [6] (setting [10]), 94.6%. Moreover, the Her2 level in assay [2] was 87.5% (inactive). Further, in assay [6] (H69AR cells + 2 uM doxorubicin), the differential viability (reversal) is -3.64% (inactive). Also, the figures for the inhibition in assay [7] and in assay [8] were -0.91% (inactive) and 0.95% (inactive), respectively.

Turning to `CCOC(=O)N1CCC(NC(=O)c2ccc3c(c2)N(C)CCS3)CC1`, the viability in assay [1] is 87%; in assay [3], 87% (inactive); in assay [4] it was 109% (inactive); in assay [5], 92.2% (inactive); in assay [6] (setting [9]) it was 83.9%; in assay [6] (setting [10]), 92.2%. In addition, in assay [2], the Her2 level was 92.5% (inactive). In addition, the differential viability (reversal) in assay [6] (H69AR cells + 2 uM doxorubicin) was 8.3% (inactive). Besides, the inhibition was -4.21% (inactive) in assay [7] and 4.92% (inactive) in assay [8].

Turning to `COC(=O)C(C)Oc1ccc2c3c(c(=O)oc2c1)CCCCC3` (stereo not given), the viability in assay [1] is 90%; in assay [3] it was 90% (inactive); in assay [4], 93.7% (inactive); in assay [5], 103% (inactive); in assay [6] (setting [9]), 92.8%; in assay [6] (setting [10]), 103%. Also, the Her2 level in assay [2] is 94.5% (inactive). Further, the differential viability (reversal) in assay [6] (H69AR cells + 2 uM doxorubicin) is 10.5% (inactive). The inhibition in assay [7] was 1.05% (inactive); in assay [8], 5.74% (inactive).

By viability is commonly meant a read-out of living cells in per cent, often relative to untreated cells. The inhibition is the change of the read-out against control, counted positive when it falls.

The values above are taken from PubChem BioAssay.
